Results reported in ChEMBL document CHEMBL2321857, “Synthesis, topoisomerase-targeting activity and growth inhibition of lycobetaine analogs” (Bioorg Med Chem, 2013).
pIC50: −log10 of the molar value. Calls of active or inactive are those of the source. The rule behind the calls is not given here.

Molecular target: DNA topoisomerase 2-alpha (Homo sapiens) (UniProt P11388)
Assay: Inhibition of human recombinant topoisomerase 2alpha-mediated decatenation of kDNA at 50 uM after 60 mins by ethidium bromide staining based gel electrophoresis analysis
Conditions: not given
In short: (§1)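 Recombinant human topo IIα or IIβ (40 ng) was incubated with 200 ng Crithidia kDNA. Buffer: 50 mM Tris/HCl pH 7.9, 120 mM KCl, 10 mM MgCl2, 1 mM ATP, 0.5 mM DTT, 0.5 mM EDTA, 0.03 mg/mL BSA. Incubation 60 min at 37 °C. Stopped with proteinase K/SDS, digested 30 min, run on 1% agarose and stained with ethidium bromide. Decatenated minicircle signal as T/C% vs DMSO; three experiments.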

DNA topoisomerase 2-alpha (Homo sapiens), sequence (P11388 whole entry): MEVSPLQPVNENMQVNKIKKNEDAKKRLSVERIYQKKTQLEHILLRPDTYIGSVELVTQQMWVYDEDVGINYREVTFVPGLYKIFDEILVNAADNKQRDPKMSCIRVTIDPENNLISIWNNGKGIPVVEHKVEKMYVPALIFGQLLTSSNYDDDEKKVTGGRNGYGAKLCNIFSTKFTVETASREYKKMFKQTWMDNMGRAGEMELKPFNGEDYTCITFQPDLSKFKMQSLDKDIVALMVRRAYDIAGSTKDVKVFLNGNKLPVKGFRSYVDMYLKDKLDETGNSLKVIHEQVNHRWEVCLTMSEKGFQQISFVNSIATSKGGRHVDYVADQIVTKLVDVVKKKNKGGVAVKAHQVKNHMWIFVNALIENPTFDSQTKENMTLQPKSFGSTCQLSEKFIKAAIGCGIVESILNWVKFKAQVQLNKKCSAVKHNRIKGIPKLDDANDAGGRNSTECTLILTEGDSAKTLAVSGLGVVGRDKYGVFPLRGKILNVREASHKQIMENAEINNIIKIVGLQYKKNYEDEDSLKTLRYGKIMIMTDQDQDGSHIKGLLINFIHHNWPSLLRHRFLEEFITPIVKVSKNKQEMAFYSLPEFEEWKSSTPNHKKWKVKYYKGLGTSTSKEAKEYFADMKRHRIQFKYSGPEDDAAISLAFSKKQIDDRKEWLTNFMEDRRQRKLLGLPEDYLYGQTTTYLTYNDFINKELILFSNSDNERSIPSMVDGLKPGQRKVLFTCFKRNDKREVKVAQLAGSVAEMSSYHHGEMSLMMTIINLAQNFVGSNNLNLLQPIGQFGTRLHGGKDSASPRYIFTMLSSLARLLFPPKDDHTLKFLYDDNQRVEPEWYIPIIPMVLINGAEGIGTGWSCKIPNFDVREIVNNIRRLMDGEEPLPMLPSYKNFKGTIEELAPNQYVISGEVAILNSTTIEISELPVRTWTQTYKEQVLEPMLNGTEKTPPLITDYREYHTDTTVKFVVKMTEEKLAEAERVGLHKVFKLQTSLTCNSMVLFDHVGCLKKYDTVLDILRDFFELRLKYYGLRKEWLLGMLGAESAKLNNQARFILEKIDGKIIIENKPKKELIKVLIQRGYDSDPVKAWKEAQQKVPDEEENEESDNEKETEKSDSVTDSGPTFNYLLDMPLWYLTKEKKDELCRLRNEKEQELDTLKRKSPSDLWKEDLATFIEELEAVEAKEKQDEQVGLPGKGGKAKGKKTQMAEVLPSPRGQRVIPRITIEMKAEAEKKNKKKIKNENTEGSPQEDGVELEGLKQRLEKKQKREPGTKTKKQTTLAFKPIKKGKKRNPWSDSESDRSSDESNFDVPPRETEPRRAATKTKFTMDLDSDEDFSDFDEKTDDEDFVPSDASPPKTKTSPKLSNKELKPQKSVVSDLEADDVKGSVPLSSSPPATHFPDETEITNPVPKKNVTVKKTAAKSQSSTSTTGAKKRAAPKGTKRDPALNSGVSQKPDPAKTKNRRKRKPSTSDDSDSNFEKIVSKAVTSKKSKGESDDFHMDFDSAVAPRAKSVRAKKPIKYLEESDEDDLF

Row | Structure (SMILES) | inhibition
1 | COc1ccc2c(c1)c1cc3c(cc1c[n+]2C)OCO3 | Active
2 | Oc1cc2c3c(c1)c1cc4c(cc1c[n+]3CC2)OCO4 [LYCOBETAINE] | Active
3 | C[n+]1cc2cc3c(cc2c2cc(O)ccc21)OCO3 | Active

Molecular target: DNA topoisomerase 2-alpha (Homo sapiens) (UniProt P11388)
Assay: Inhibition of topoisomerase 2alpha in human A431 cells assessed as DNA peak fractions level after 1 hr by ICE assay
Type: cell-based
Conditions: A-431
In short: (§2)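 A431 cells were grown 72 h, then treated 1 h serum-free (10–100 µM; 1% DMSO control). Cells were lysed in sarkosyl TE buffer, and lysate was spun on a CsCl step gradient at 100,000 × g for 24 h at 20 °C. Fractions were measured by A260 and slot-blotted. Topo I, IIα or IIβ was immunodetected by chemiluminescence and expressed as T/C% per DNA content. Three experiments.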

Row | Structure (SMILES) | inhibition
4 | Oc1cc2c3c(c1)c1cc4c(cc1c[n+]3CC2)OCO4 [LYCOBETAINE] | Dose-dependent effect

Molecular target: T1, DNA topoisomerase 1 (Homo sapiens) (UniProt P11387)
T1 sequence (whole entry): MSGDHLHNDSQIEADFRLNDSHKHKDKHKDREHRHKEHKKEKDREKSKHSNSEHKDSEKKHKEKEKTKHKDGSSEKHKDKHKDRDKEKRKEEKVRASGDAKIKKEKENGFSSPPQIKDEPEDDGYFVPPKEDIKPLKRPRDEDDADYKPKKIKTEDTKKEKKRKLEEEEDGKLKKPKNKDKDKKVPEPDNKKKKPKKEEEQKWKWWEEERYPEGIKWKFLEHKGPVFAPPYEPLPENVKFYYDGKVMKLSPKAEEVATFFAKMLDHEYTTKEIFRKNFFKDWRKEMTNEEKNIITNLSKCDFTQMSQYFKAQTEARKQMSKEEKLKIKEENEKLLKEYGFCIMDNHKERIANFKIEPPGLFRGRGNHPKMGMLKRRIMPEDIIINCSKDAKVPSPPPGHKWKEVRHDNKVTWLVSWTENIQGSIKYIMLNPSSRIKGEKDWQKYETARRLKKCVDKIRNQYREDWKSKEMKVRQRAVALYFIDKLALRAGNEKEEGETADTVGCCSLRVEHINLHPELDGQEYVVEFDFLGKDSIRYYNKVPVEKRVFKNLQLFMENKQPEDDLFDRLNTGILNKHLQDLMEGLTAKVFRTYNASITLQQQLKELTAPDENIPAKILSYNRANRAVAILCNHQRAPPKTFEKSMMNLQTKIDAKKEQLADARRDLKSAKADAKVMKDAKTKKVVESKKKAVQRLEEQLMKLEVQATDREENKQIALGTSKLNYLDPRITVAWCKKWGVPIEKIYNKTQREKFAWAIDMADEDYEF
Assay: Stabilization of topoisomerase 1/DNA complex in human A431 cells
Type: cell-based
Conditions: A-431
In short: as §2

Row | Structure (SMILES) | Activity
5 | Oc1cc2c3c(c1)c1cc4c(cc1c[n+]3CC2)OCO4 [LYCOBETAINE] | inactive

Molecular target: DNA topoisomerase 2-beta (Homo sapiens) (UniProt Q02880)
Sequence (Q02880 whole entry): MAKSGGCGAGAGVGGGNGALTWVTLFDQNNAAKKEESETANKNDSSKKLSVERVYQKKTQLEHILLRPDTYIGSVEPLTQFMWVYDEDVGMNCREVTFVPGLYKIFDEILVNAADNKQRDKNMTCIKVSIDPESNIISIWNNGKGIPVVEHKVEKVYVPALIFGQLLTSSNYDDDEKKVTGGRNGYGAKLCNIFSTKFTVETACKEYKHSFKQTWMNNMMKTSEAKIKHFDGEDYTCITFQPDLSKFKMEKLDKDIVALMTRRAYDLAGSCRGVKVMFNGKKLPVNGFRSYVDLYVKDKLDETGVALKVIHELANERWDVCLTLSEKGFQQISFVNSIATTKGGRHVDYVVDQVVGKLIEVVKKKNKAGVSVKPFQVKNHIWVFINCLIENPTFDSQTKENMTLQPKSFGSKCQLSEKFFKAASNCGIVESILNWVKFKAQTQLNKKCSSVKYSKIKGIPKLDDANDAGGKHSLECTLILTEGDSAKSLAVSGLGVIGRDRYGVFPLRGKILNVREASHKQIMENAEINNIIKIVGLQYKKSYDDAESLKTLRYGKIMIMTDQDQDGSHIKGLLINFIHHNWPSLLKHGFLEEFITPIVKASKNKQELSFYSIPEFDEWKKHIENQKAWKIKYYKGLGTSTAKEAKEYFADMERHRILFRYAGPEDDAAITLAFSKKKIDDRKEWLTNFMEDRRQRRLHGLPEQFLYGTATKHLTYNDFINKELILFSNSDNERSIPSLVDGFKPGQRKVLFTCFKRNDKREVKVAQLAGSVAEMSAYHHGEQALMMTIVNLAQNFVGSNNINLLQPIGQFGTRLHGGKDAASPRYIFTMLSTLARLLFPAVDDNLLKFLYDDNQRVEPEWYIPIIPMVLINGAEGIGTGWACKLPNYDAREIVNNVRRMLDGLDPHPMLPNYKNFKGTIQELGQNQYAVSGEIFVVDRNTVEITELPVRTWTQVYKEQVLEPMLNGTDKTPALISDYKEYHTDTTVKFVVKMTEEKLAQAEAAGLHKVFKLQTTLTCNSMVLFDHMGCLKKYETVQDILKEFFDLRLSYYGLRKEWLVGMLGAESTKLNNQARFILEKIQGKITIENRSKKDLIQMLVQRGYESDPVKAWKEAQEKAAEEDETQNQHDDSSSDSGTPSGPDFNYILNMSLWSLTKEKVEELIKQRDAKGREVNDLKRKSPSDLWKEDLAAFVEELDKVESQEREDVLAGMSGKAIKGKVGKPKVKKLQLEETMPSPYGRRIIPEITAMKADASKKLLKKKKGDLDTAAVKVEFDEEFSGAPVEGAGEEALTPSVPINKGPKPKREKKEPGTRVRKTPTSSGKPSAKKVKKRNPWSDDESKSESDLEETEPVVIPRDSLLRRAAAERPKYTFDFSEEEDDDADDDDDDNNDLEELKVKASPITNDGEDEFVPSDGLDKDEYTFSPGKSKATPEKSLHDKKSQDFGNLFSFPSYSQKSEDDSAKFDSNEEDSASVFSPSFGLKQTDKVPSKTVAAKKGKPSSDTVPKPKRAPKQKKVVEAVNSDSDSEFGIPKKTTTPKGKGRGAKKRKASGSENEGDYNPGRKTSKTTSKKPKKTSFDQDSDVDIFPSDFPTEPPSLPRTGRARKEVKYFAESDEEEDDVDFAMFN
Assay: Inhibition of human recombinant topoisomerase 2beta-mediated decatenation of kDNA at 100 uM after 60 mins by ethidium bromide staining based gel electrophoresis analysis
Conditions: not given
In short: as §1

Row | Structure (SMILES) | inhibition
6 | COc1ccc2c(c1)c[n+](C)c1ccc(O)cc21 | inactive
7 | COc1ccc2c(c1)c1ccccc1c[n+]2C | Active
8 | COc1cc2c[n+](C)c3ccc(O)cc3c2cc1OC | inactive

Molecular target: T1, DNA topoisomerase 1 (Homo sapiens)
Assay: Inhibition of human recombinant topoisomerase 1-mediated relaxation of supercoiled pUC18 plasmid DNA in human MCF7 cells nuclear extracts at 50 uM after 30 mins by ethidium bromide staining based gel electrophoresis analysis
Type: cell-free
Conditions: not given
In short: (§3)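 Topo I activity came from MCF-7 nuclear extract (0.3 µL) acting on 250 ng supercoiled pUC18. Buffer: 10 mM Tris/HCl pH 7.9, 50 mM KCl, 10 mM MgCl2, 0.5 mM DTT, 0.5 mM EDTA, 0.03 mg/mL BSA, no ATP. Incubation 30 min at 37 °C. Stopped with SDS, then proteinase K digest. Run on 1% agarose TAE gel and stained with ethidium bromide afterward. Scored as lowest inhibiting concentration from 10, 30, 50 or 100 µM.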

Row | Structure (SMILES) | inhibition
9 | COc1cc2c[n+](C)c3ccc(O)cc3c2cc1OC | Active

Molecular target: T1, DNA topoisomerase 1 (Homo sapiens)
Assay: Inhibition of human recombinant topoisomerase 1-mediated relaxation of supercoiled pUC18 plasmid DNA in human MCF7 cells nuclear extracts at 10 uM after 30 mins by ethidium bromide staining based gel electrophoresis analysis
Type: cell-free
Conditions: not given
In short: as §3

Row | Structure (SMILES) | inhibition
10 | COc1ccc2c(c1)c[n+](C)c1ccc(O)cc21 | Active
11 | COc1ccc2c(c1)c1ccccc1c[n+]2C | Active
12 | C[n+]1cc2cc3c(cc2c2ccccc21)OCO3 | Active
13 | COc1ccc2c(c1)c1cc(OC)c(OC)cc1c[n+]2C | Active
14 | COc1ccc2c(c1)c1cc3c(cc1c[n+]2C)OCO3 | Active
15 | Oc1cc2c3c(c1)c1cc4c(cc1c[n+]3CC2)OCO4 [LYCOBETAINE] | Active
16 | C[n+]1cc2cc3c(cc2c2cc(O)ccc21)OCO3 | Active

Molecular target: DNA topoisomerase 2-beta (Homo sapiens) (UniProt Q02880)
Assay: Inhibition of topoisomerase 2beta in human A431 cells assessed as DNA peak fractions level after 1 hr by ICE assay
Type: cell-based
Conditions: A-431
In short: as §2

Row | Structure (SMILES) | inhibition
17 | Oc1cc2c3c(c1)c1cc4c(cc1c[n+]3CC2)OCO4 [LYCOBETAINE] | Dose-dependent effect

Molecular target: DNA topoisomerase 2-alpha (Homo sapiens) (UniProt P11388)
Assay: Inhibition of human recombinant topoisomerase 2alpha-mediated decatenation of kDNA at 100 uM after 60 mins by ethidium bromide staining based gel electrophoresis analysis
Conditions: not given
In short: as §1

Row | Structure (SMILES) | inhibition
18 | COc1ccc2c(c1)c[n+](C)c1ccc(O)cc21 | inactive
19 | COc1ccc2c(c1)c1ccccc1c[n+]2C | Active
20 | COc1ccc2c(c1)c1cc(OC)c(OC)cc1c[n+]2C | Active
21 | COc1cc2c[n+](C)c3ccc(O)cc3c2cc1OC | inactive

Molecular target: DNA topoisomerase 2-beta (Homo sapiens) (UniProt Q02880)
Assay: Inhibition of human recombinant topoisomerase 2beta-mediated decatenation of kDNA at 30 uM after 60 mins by ethidium bromide staining based gel electrophoresis analysis
Conditions: not given
In short: as §1

Row | Structure (SMILES) | inhibition
22 | COc1ccc2c(c1)c1cc3c(cc1c[n+]2C)OCO3 | Active
23 | Oc1cc2c3c(c1)c1cc4c(cc1c[n+]3CC2)OCO4 [LYCOBETAINE] | Active
24 | C[n+]1cc2cc3c(cc2c2cc(O)ccc21)OCO3 | Active

Molecular target: DNA topoisomerase 2-beta (Homo sapiens) (UniProt Q02880)
Assay: Inhibition of human recombinant topoisomerase 2beta-mediated decatenation of kDNA up to 50 uM after 60 mins by ethidium bromide staining based gel electrophoresis analysis
Conditions: not given
In short: as §1

Row | Structure (SMILES) | inhibition
25 | COc1ccc2c[n+](C)c3ccc(O)cc3c2c1 | inactive
26 | C[n+]1cc2cc3c(cc2c2ccccc21)OCO3 | inactive

Test system: not listed separately
Assay: Growth inhibition of human GXF251L cells after 72 hrs by SRB assay
Type: functional
Conditions: GXF 251L
In short: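 GXF251L gastric xenograft-derived cells in RPMI-1640 with 10% FCS were seeded at 6000 cells/well and grown 24 h. They were then exposed 72 h in serum-containing medium with 1% DMSO final. Cells were fixed with TCA for 1 h at 4 °C and stained with 0.4% SRB. Dye was dissolved in 10 mM Tris pH 10.5 and read at 570 nm. IC50 vs DMSO control; three independent experiments.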

Row | Structure (SMILES) | pIC50
27 | Oc1ccc2ncc3cc4c(cc3c2c1)OCO4 | 4.76
28 | COc1ccc2c[n+](C)c3ccc(O)cc3c2c1 | 5.08
29 | COc1ccc2c(c1)c[n+](C)c1ccc(O)cc21 | 5.27
30 | COc1ccc2c(c1)c1ccccc1c[n+]2C | 5.40
31 | COc1ccc2ncc3cc4c(cc3c2c1)OCO4 | 4.92
32 | COc1ccc2ncc3cc(OC)c(OC)cc3c2c1 | 4.39
33 | COc1cc2cnc3ccc(O)cc3c2cc1OC | 4.59
34 | COc1ccc2c(cnc3ccc(O)cc32)c1 | < 4.30
35 | COc1ccc2cnc3ccc(O)cc3c2c1 | 4.39
36 | C[n+]1cc2cc3c(cc2c2ccccc21)OCO3 | 5.72
37 | COc1ccc2c(c1)c1cc(OC)c(OC)cc1c[n+]2C | 5.11
38 | c1ccc2c(c1)ncc1cc3c(cc12)OCO3 [TRISPHAERIDINE] | 4.92
39 | COc1ccc2c(c1)c1cc3c(cc1c[n+]2C)OCO3 | 6.05
40 | COc1cc2c[n+](C)c3ccc(O)cc3c2cc1OC | 4.73
41 | Oc1cc2c3c(c1)c1cc4c(cc1c[n+]3CC2)OCO4 [LYCOBETAINE] | 5.49
42 | C[n+]1cc2cc3c(cc2c2cc(O)ccc21)OCO3 | 5.80

Molecular target: T1, DNA topoisomerase 1 (Homo sapiens)
Assay: Inhibition of human recombinant topoisomerase 1-mediated relaxation of supercoiled pUC18 plasmid DNA in human MCF7 cells nuclear extracts at 100 uM after 30 mins by ethidium bromide staining based gel electrophoresis analysis
Type: cell-free
Conditions: not given
In short: as §3

Row | Structure (SMILES) | inhibition
43 | Oc1ccc2ncc3cc4c(cc3c2c1)OCO4 | inactive
44 | COc1ccc2c[n+](C)c3ccc(O)cc3c2c1 | inactive
45 | COc1ccc2ncc3cc4c(cc3c2c1)OCO4 | inactive
46 | COc1ccc2ncc3cc(OC)c(OC)cc3c2c1 | inactive
47 | COc1cc2cnc3ccc(O)cc3c2cc1OC | inactive
48 | COc1ccc2c(cnc3ccc(O)cc32)c1 | inactive
49 | COc1ccc2cnc3ccc(O)cc3c2c1 | inactive
50 | c1ccc2c(c1)ncc1cc3c(cc12)OCO3 [TRISPHAERIDINE] | inactive

Molecular target: DNA topoisomerase 2-alpha (Homo sapiens) (UniProt P11388)
Assay: Inhibition of human recombinant topoisomerase 2alpha-mediated decatenation of kDNA up to 50 uM after 60 mins by ethidium bromide staining based gel electrophoresis analysis
Conditions: not given
In short: as §1

Row | Structure (SMILES) | inhibition
51 | COc1ccc2c[n+](C)c3ccc(O)cc3c2c1 | inactive
52 | C[n+]1cc2cc3c(cc2c2ccccc21)OCO3 | inactive
